How the values were obtained:
[1] = molecular target: Cyclin-dependent kinase 4/cyclin D1 (Homo sapiens, UniProt P11802); assay: (§1) Inhibition of human CDK4/ Cyclin D1 catalytic subunit expressed in Sf9 insect cells assessed as GST-RB152 fusion protein phosphorylation-associated depletion in ATP level by luminescence assay
Outline: (§2)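 Human GST-cyclin D1 co-expressed with CDK4 in Sf-9 cells, purified on glutathione-agarose, eluted and dialysed. Substrate GST-RB152, expressed in E. coli BL21(DE3)pLysS with 4 mM IPTG induction for 4 h at 37 °C. Reaction: 2 µg GST-RB152 and 6 µM ATP in 50 µL Tris pH 7.5/MgCl2/BSA buffer with phosphatase inhibitors and DTT. Started with 200 ng enzyme, 30 min at 30 °C. Read-out Kinase-Glo luminescence of ATP depletion, giving IC50.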

[2] = molecular target: Cyclin-dependent kinase 2 (Homo sapiens, UniProt P24941); assay: Inhibition of human CDK2/ Cyclin A catalytic subunit expressed in Sf9 insect cells assessed as histone H1 phosphorylation-associated depletion in ATP level by luminescence assay
Outline: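 Human GST-cyclin A co-expressed with CDK2 in Sf-9 cells, captured on glutathione-agarose, eluted with reduced glutathione, then dialysed. Reaction volume 50 µL in kinase buffer (40 mM Tris pH 7.5, 20 mM MgCl2, 0.1 mg/ml BSA) with 3 µg histone H1 and 6 µM ATP. Also contains 10 mM β-glycerophosphate, 0.1 mM NaF, 0.1 mM orthovanadate and 1 mM DTT. Started with 200 ng enzyme, run 30 min at 30 °C. Remaining ATP read by Kinase-Glo luminescence; IC50 derived from ATP depletion. Compounds from 10 mM DMSO stocks, serially diluted in kinase buffer.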

[3] = molecular target: Cyclin-dependent kinase 4/cyclin D1 (Homo sapiens, UniProt P11802+P24385); assay: as §1; conditions: sf9; outline: as §2
Sequence of Cyclin-dependent kinase 4/cyclin D1 (Homo sapiens, UniProt P11802+P24385) (P11802 whole entry): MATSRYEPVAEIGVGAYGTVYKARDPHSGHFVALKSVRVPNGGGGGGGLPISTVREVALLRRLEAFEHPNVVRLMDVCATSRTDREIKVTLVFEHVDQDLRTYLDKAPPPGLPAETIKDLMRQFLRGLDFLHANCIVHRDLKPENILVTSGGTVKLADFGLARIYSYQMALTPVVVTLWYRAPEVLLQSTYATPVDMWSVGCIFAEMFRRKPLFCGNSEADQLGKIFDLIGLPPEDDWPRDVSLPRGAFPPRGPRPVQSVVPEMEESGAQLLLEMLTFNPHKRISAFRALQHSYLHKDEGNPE
Sequence of Cyclin-dependent kinase 4/cyclin D1 (Homo sapiens, UniProt P11802+P24385) (P24385 whole entry): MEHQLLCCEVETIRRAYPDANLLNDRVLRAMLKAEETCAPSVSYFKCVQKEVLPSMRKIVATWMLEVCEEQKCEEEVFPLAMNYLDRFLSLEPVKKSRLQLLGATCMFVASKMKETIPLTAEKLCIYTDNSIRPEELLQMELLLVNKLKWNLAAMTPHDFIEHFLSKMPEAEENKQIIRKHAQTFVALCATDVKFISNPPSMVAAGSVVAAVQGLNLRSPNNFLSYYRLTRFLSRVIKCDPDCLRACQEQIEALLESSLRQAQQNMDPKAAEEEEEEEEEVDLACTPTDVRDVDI

Sequence of Cyclin-dependent kinase 4/cyclin D1 (Homo sapiens, UniProt P11802) (P11802 whole entry, the tested form may be a part): as the sequence (P11802 whole entry) above
Sequence of Cyclin-dependent kinase 4/cyclin D1 (Homo sapiens, UniProt P11802) (P24385 whole entry, further chain, the tested form may be a part): as the sequence (P24385 whole entry) above

Compound	IC50 [1] [µM]	IC50 ([2]; read-out: IC50) [µM]	IC50 [3]	IC50 ([2]; sf9)
O=C(C(=O)N1CCc2cc(F)ccc21)c1c[nH]c2ccccc12	136	790	–	–
Clc1ccc2c(ccn2CCc2c[nH]c3ccc(Cl)cc23)c1	38	862	–	–
c1ccc2c(c1)CCN2CCCN1CCc2ccccc21	–	–	ND(Insoluble)	ND(Insoluble)
c1ccc2c(c1)CCN2CCCCCCN1CCc2ccccc21	–	–	ND(Insoluble)	ND(Insoluble)
c1ccc2c(c1)ccn2CCn1ccc2ccccc21	37	940	–	–
c1ccc2c(c1)ccn2CCCCCCn1ccc2ccccc21	106	1210	–	–
O=C(C(=O)N1CCc2ccccc21)c1c[nH]c2ccc(F)cc12	116	1160	–	–
O=C(C(=O)N1CCc2ccccc21)c1c[nH]c2ccc(Cl)cc12	96	985	–	–
O=C(C(=O)N1CCc2cc(Cl)ccc21)c1c[nH]c2ccc(Cl)cc12	43.5	915	–	–
c1ccc2c(c1)ccn2CCc1c[nH]c2ccccc12	> 500	> 500	–	–
Cc1ccc2c(ccn2CCc2c[nH]c3ccccc23)c1	130	500	–	–
O=C(C(=O)N1CCc2ccccc21)c1c[nH]c2ccccc12	122	760	–	–
Clc1ccc2c(ccn2CCc2c[nH]c3ccccc23)c1	140	430	–	–
c1ccc2c(c1)CCN2CCN1CCc2ccccc21	66	1230	–	–
Fc1ccc2[nH]cc(CCn3ccc4ccccc43)c2c1	50	200	–	–
c1ccc2c(c1)ccn2CCCn1ccc2ccccc21	38	1070	–	–
Fc1ccc2c(ccn2CCc2c[nH]c3ccccc23)c1	95	> 500	–	–
O=C(C(=O)N1CCc2cc(Cl)ccc21)c1c[nH]c2ccccc12	69.5	1030	–	–
c1ccc2c(c1)ccn2CCCCn1ccc2ccccc21	45	1030	–	–
O=C(C(=O)N1CCc2cc(F)ccc21)c1c[nH]c2ccc(F)cc12	48	816	–	–
Cc1ccc2c(c1)CCN2C(=O)C(=O)c1c[nH]c2ccc(C)cc12	38	710	–	–
Cc1ccc2c(ccn2CCc2c[nH]c3ccc(C)cc23)c1	44	960	–	–
c1ccc2c(c1)ccn2CCCCCn1ccc2ccccc21	52	950	–	–
Cc1ccc2c(c1)CCN2C(=O)C(=O)c1c[nH]c2ccccc12	54	910	–	–
Cc1ccc2[nH]cc(C(=O)C(=O)N3CCc4ccccc43)c2c1	41.5	951	–	–
Clc1ccc2[nH]cc(CCn3ccc4ccccc43)c2c1	> 500	> 500	–	–
c1ccc2c(c1)CCN2CCCCN1CCc2ccccc21	–	–	ND(Insoluble)	ND(Insoluble)
Fc1ccc2c(ccn2CCc2c[nH]c3ccc(F)cc23)c1	73	895	–	–
c1ccc2c(c1)CCN2CCCCCN1CCc2ccccc21	–	–	ND(Insoluble)	ND(Insoluble)
Cc1ccc2[nH]cc(CCn3ccc4ccccc43)c2c1	150	400	–	–
